# According to ChEMBL document CHEMBL3808334, “Synthesis and in vitro evaluation of novel triazine analogues as anticancer agents and their interaction studies with bovine serum albumin” (Eur J Med Chem, 2016):
# Tests used:
# Assay type in all cases: functional
# Malme-3M = assay: Growth inhibition of human MALME-3M cells assessed as cell growth at 10 uM incubated for 48 hrs by sulforhodamine B assay; settings: read-out: Activity
# [1] = Growth inhibition of human OVCAR8 cells assessed as cell growth at 10^-4 M incubated for 48 hrs by sulforhodamine B assay; settings: OVCAR-8, 48 h, read-out: Activity
# NCI/ADR-RES = assay: Growth inhibition of human NCI/ADR-RES cells assessed as cell growth at 10^-7 M incubated for 48 hrs by sulforhodamine B assay; settings: read-out: Activity
# SN12C = assay: Growth inhibition of human SN12C cells assessed as cell growth at 10^-7 M incubated for 48 hrs by sulforhodamine B assay; settings: read-out: Activity
# [2] = Growth inhibition of human RXF393 cells assessed as cell growth at 10 uM incubated for 48 hrs by sulforhodamine B assay; settings: RXF 393, 48 h, read-out: Activity
# [3] = Growth inhibition of human MOLT4 cells assessed as cell growth at 10^-8 M incubated for 48 hrs by sulforhodamine B assay; settings: MOLT-4, 48 h, read-out: Activity
# [4] = Growth inhibition of human BT549 cells assessed as cell growth at 10 uM incubated for 48 hrs by sulforhodamine B assay; settings: BT-549, 48 h, read-out: Activity
# Summary of the method: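 One-dose screen at 10 µM final. Cells are plated at 5,000–40,000 per well according to doubling time and preincubated 24 h at 37 °C, 5% CO₂. Compound (DMSO stock diluted in medium with 50 µg/ml gentamicin) is then added for 48 h. Growth percent is read by sulforhodamine B staining, absorbance at 515 nm.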
# [5] = Growth inhibition of human RPMI8226 cells incubated for 48 hrs by sulforhodamine B assay; settings: RPMI-8226, 48 h
# Summary of the method: (§1)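 Cells were plated at 5,000–40,000 per well according to doubling time and preincubated 24 h at 37 °C in 5% CO2; time-zero plates were then TCA-fixed. Five concentrations (10-fold or ½-log dilutions, DMSO stock) were incubated 48 h. Cells were TCA-fixed, stained with 0.4% SRB and read at 515 nm. GI50 was taken where [(Ti−Tz)/(C−Tz)]×100 = 50.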
# [6] = Growth inhibition of human SF539 cells assessed as cell growth at 10^-7 M incubated for 48 hrs by sulforhodamine B assay; settings: SF-539, 48 h, read-out: Activity
# HT-29 [7] = assay: Growth inhibition of human HT-29 cells assessed as cell growth at 10^-7 M incubated for 48 hrs by sulforhodamine B assay; settings: HT-29, 48 h, read-out: Activity
# [8] = Growth inhibition of human SF268 cells incubated for 48 hrs by sulforhodamine B assay; settings: SF-268, 48 h; summary of the method: as §1
# HT-29 [9] = assay: Growth inhibition of human HT-29 cells assessed as cell growth at 10 uM incubated for 48 hrs by sulforhodamine B assay; settings: HT-29, 48 h, read-out: Activity
# [10] = Growth inhibition of human SNB75 cells incubated for 48 hrs by sulforhodamine B assay; settings: SNB-75, 48 h; summary of the method: as §1
# A498 = assay: Growth inhibition of human A498 cells assessed as cell growth at 10^-5 M incubated for 48 hrs by sulforhodamine B assay; settings: A498, 48 h, read-out: Activity
# Summary of the method: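 Five-dose assay: five concentrations from 10-fold or ½-log serial dilutions. Cells are plated at 5,000–40,000 per well according to doubling time, grown 24 h, then exposed 48 h at 37 °C, 5% CO₂. Fixed with cold 50% TCA (final addition) for 60 min at 4 °C and stained with 0.4% SRB in 1% acetic acid. Bound dye is solubilized in 10 mM Tris base and read at 515 nm. GI₅₀ is where [(Ti−Tz)/(C−Tz)]×100 = 50, with a time-zero plate as Tz.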
# [11] = Growth inhibition of human SNB19 cells assessed as cell growth at 10^-5 M incubated for 48 hrs by sulforhodamine B assay; settings: SNB-19, 48 h, read-out: Activity
# [12] = Growth inhibition of human HCT116 cells assessed as cell growth at 10 uM incubated for 48 hrs by sulforhodamine B assay; settings: HCT-116, 48 h, read-out: Activity
# Summary of the method: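 Primary screen at one dose (10 µM) across 60 human cancer cell lines. Readout was growth percent relative to untreated control and time-zero.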
# NCI-H460 = assay: Growth inhibition of human NCI-H460 cells assessed as cell growth at 10^-4 M incubated for 48 hrs by sulforhodamine B assay; settings: NCI-H460, 48 h, read-out: Activity
# [13] = Growth inhibition of human HL-60(TB) cells assessed as cell growth at 10^-4 M incubated for 48 hrs by sulforhodamine B assay; settings: HL-60, 48 h, read-out: Activity
# Summary of the method: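 Cells plated at 5,000–40,000/well according to doubling time and preincubated 24 h at 37 °C, 5% CO₂, with time-zero plates TCA-fixed. Drugs were kept as DMSO concentrates at 400× the top concentration and diluted in medium with 50 µg/ml gentamicin. Five 10-fold or ½-log dilutions were run for 48 h, followed by SRB staining and A515. Percent growth = (Ti−Tz)/(C−Tz)×100, or (Ti−Tz)/Tz×100 when Ti<Tz.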
# [14] = Growth inhibition of human SF268 cells assessed as cell growth at 10^-7 M incubated for 48 hrs by sulforhodamine B assay; settings: SF-268, 48 h, read-out: Activity
# U-251 = assay: Growth inhibition of human U251 cells assessed as cell growth at 10^-6 M incubated for 48 hrs by sulforhodamine B assay; settings: U-251, 48 h, read-out: Activity
# [15] = Growth inhibition of human HCT116 cells assessed as cell growth at 10^-4 M incubated for 48 hrs by sulforhodamine B assay; settings: HCT-116, 48 h, read-out: Activity
# Summary of the method: (§2)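 Cells seeded at 5,000–40,000/well according to doubling time and preincubated 24 h at 37 °C, 5% CO2. Time-zero plates were TCA-fixed. DMSO concentrate was diluted in medium with 50 µg/ml gentamicin to give five concentrations (10-fold or ½ log steps), then exposed 48 h. Cells were TCA-fixed, stained with 0.4% SRB and read at 515 nm. Percent growth was taken against time-zero and control; GI50, TGI and LC50 derived.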
# EKVX = assay: Growth inhibition of human EKVX cells assessed as cell growth at 10^-6 M incubated for 48 hrs by sulforhodamine B assay; settings: read-out: Activity; summary of the method: as §2
# MCF7 = assay: Growth inhibition of human MCF7 cells incubated for 48 hrs by sulforhodamine B assay; settings: MCF7, 48 h; summary of the method: as §1
# [16] = read-out: LC50 (the source's name)
# [17] = read-out: pLC50 (the source's name) (converted)
smiles,measurement,setting,value
c1ccc(-c2nc(Nc3ccc(-c4nc5ccccc5[nH]4)cc3)nc(N3CCOCC3)n2)cc1,growth at 10 µM,Malme-3M,-77.3%
same,growth at 100 µM,[1],-61%
same,growth at 0.1 µM,NCI/ADR-RES,95%
same,growth at 0.1 µM,SN12C,90%
same,growth at 10 µM,[2],-75.1%
same,growth at 0.01 µM,[3],96%
same,growth at 10 µM,[4],33.6%
same,GI50,[5]; read-out: GI50,1.11 µM
same,CC50,[5]; [16],> 100 µM
same,TGI,[5]; read-out: TGI,4.23 µM
same,GI50,[5]; read-out: pGI50 (converted),1.12 µM
same,CC50,[5]; [17],> 100 µM
same,TGI,[5]; read-out: pTGI (converted),4.27 µM
same,growth at 0.1 µM,[6],93%
same,growth at 0.1 µM,HT-29 [7],108%
same,GI50,[8]; read-out: GI50,1.64 µM
same,CC50,[8]; [16],6.39 µM
same,TGI,[8]; read-out: TGI,3.24 µM
same,GI50,[8]; read-out: pGI50 (converted),1.62 µM
same,CC50,[8]; [17],6.46 µM
same,TGI,[8]; read-out: pTGI (converted),3.24 µM
same,growth at 10 µM,HT-29 [9],-59.9%
same,GI50,[10]; read-out: GI50,1.64 µM
same,CC50,[10]; [16],6.07 µM
same,TGI,[10]; read-out: TGI,3.15 µM
same,GI50,[10]; read-out: pGI50 (converted),1.62 µM
same,CC50,[10]; [17],6.03 µM
same,TGI,[10]; read-out: pTGI (converted),3.16 µM
same,growth at 10 µM,A498,-76%
same,growth at 10 µM,[11],-53%
same,growth at 10 µM,[12],-81.5%
same,growth at 100 µM,NCI-H460,-78%
same,growth at 100 µM,[13],-56%
same,growth at 0.1 µM,[14],92%
same,growth at 1 µM,U-251,28%
same,growth at 100 µM,[15],-69%
same,growth at 1 µM,EKVX,81%
same,GI50,MCF7; read-out: GI50,0.877 µM
same,CC50,MCF7; [16],8.56 µM
same,TGI,MCF7; read-out: TGI,2.85 µM
same,GI50,MCF7; read-out: pGI50 (converted),0.871 µM
same,CC50,MCF7; [17],8.51 µM
same,TGI,MCF7; read-out: pTGI (converted),2.82 µM
